In brackets after ≈: the same amount, converted by molar mass.
How the values were obtained:
[1] = test system: Mycobacterium tuberculosis; test: microbe, parasite or virus in culture; details: H37Rv
[2] = test system: Mycobacterium tuberculosis; test: microbe, parasite or virus in culture; details: Mt103
[3] = test system: Mycobacterium tuberculosis; test: Antimycobacterial activity against wild-type Mycobacterium tuberculosis H37Rv ATCC 25618 expressing VV16 plasmid by colorimetric resazurin microtiter assay; format: functional
Method in brief: (§1)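 Resazurin colorimetric microtiter MIC in 7H9-ADC broth with 2% DMSO at 37°C; strains carry empty pVV16 or pVVethA complementation vector; ISO tested up to 40 μg/ml, highest soluble level.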

[4] = test system: Mycobacterium tuberculosis H37Rv; test: Inhibition of Mycobacterium tuberculosis H37Rv recombinant DesA3-mediated unsaturated fatty acid synthesis using Mycobacterium smegmatis MC2155 membrane and partially purified EthA as cofactors assessed as palmitoleic acid levels relative to control; design: scale not given: the % may be the effect or the level left
Method in brief: (§2)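 Cell-free desaturation: 0.5 mg M. smegmatis membrane protein, 3 μg His-tagged DesA3 purified from M. smegmatis, 500 μM palmitoyl-CoA, 1 mM NADPH, ±6 μg purified EthA, ISO 0 or 10 μg/ml final, 25 mM Tris-HCl pH 7.5; 75 min at 30°C; chloroform:methanol extraction, methyl esters, GC relative percentages.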

[5] = test system: Mycobacterium tuberculosis; test: Antimycobacterial activity against Mycobacterium tuberculosis isolate Mt103 expressing VV16 plasmid by colorimetric resazurin microtiter assay; format: functional
Method in brief: as §1

[6] = test system: Mycobacterium tuberculosis H37Rv; test: Inhibition of Mycobacterium tuberculosis H37Rv recombinant DesA3-mediated unsaturated fatty acid synthesis using Mycobacterium smegmatis MC2155 membrane and partially purified EthA as cofactors assessed as palmitic acid levels relative to control; design: scale not given: the % may be the effect or the level left
Method in brief: as §2

[7] = test system: Mycobacterium tuberculosis H37Rv; test: Inhibition of Mycobacterium tuberculosis H37Rv recombinant DesA3-mediated unsaturated fatty acid synthesis using Mycobacterium smegmatis MC2155 membrane and partially purified EthA as cofactors assessed as oleic acid levels relative to control; design: scale not given: the % may be the effect or the level left
Method in brief: as §2

[8] = test system: Mycobacterium tuberculosis H37Rv; test: Inhibition of Mycobacterium tuberculosis H37Rv recombinant DesA3-mediated unsaturated fatty acid synthesis using Mycobacterium smegmatis MC2155 membrane and partially purified EthA as cofactors assessed as stearic acid levels relative to control; design: scale not given: the % may be the effect or the level left
Method in brief: as §2

[9] = test system: Mycobacterium tuberculosis H37Rv; test: Inhibition of Mycobacterium tuberculosis H37Rv recombinant DesA3-mediated unsaturated fatty acid synthesis using Mycobacterium smegmatis MC2155 membrane and partially purified EthA as cofactors assessed as tuberculostearic acid levels relative control; design: scale not given: the % may be the effect or the level left
Method in brief: as §2

[10] = test system: Mycobacterium tuberculosis H37Rv; test: Inhibition of Mycobacterium tuberculosis H37Rv recombinant DesA3-mediated unsaturated fatty acid synthesis using Mycobacterium smegmatis MC2155 membrane as cofactor assessed as palmitoleic acid levels relative to control; design: scale not given: the % may be the effect or the level left
Method in brief: as §2

[11] = test system: Mycobacterium tuberculosis H37Rv; test: Inhibition of Mycobacterium tuberculosis H37Rv recombinant DesA3-mediated unsaturated fatty acid synthesis using Mycobacterium smegmatis MC2155 membrane as cofactor assessed as palmitic acid levels relative to control; design: scale not given: the % may be the effect or the level left
Method in brief: as §2

[12] = test system: Mycobacterium tuberculosis H37Rv; test: Inhibition of Mycobacterium tuberculosis H37Rv recombinant DesA3-mediated unsaturated fatty acid synthesis using Mycobacterium smegmatis MC2155 membrane as cofactor assessed as oleic acid levels relative to control; design: scale not given: the % may be the effect or the level left
Method in brief: as §2

[13] = test system: Mycobacterium tuberculosis H37Rv; test: Inhibition of Mycobacterium tuberculosis H37Rv recombinant DesA3-mediated unsaturated fatty acid synthesis using Mycobacterium smegmatis MC2155 membrane as cofactor assessed as stearic acid levels relative to control; design: scale not given: the % may be the effect or the level left
Method in brief: as §2

[14] = test system: Mycobacterium tuberculosis H37Rv; test: Inhibition of Mycobacterium tuberculosis H37Rv recombinant DesA3-mediated unsaturated fatty acid synthesis using Mycobacterium smegmatis MC2155 membrane as cofactor assessed as tuberculostearic acid levels relative to control; design: scale not given: the % may be the effect or the level left
Method in brief: as §2

Compound `CCc1cc(C(N)=S)ccn1` [ETHIONAMIDE] has an MIC [1] of 5 µg/mL (≈ 30.1 µM) and an MIC [2] of 5 µg/mL (≈ 30.1 µM).

`CC(C)CCOc1ccc(NC(=S)Nc2ccc(OCCC(C)C)cc2)cc1` [TIOCARLIDE] showed an MIC [3] of 5 µg/mL (≈ 12.5 µM), an Activity [4] of 1.9% and an MIC [5] of 5 µg/mL (≈ 12.5 µM). The Activity [6] was 49.8%, the Activity [7] was 4.4% and the Activity [8] was 1.1%. It also gave an Activity [9] of 42.8%, an Activity [10] of 0.1% and an Activity [11] of 54.1%. For the same compound, the Activity [12] was 0.1%, the Activity [13] was 1% and the Activity [14] was 44.7%.

Reference: ChEMBL document CHEMBL1137655, “Isoxyl activation is required for bacteriostatic activity against Mycobacterium tuberculosis” (2007)
